≈ marks a conversion by molar mass, not a printed value.
How the values were obtained:
HeLa = test: Cytotoxicity against human HeLa cells after 4 days by trypan blue assay; format: functional; settings: 96 h, read-out: ED50 (the source's name)
How it was run: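 HeLa cells cultured in Joklik's MEM with 10% fetal calf serum, streptomycin and penicillin G (doubling time ca. 24 h). Exponentially growing cells with >95% trypan-blue viability. Lignans were taken from 0.5 or 5 mM stocks in 96% EtOH, and 24 twofold dilutions were made in medium. 2000 cells/well, 4 days at 37°, 5% CO2. Growth was scored visually by pellet diameter against untreated controls, and ED50 (50% growth inhibition) calculated.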

[1] = Cytotoxicity against mouse EAT cells after 4 days by trypan blue assay; format: functional; settings: 96 h, read-out: ED50 (the source's name)
How it was run: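 Murine Ehrlich ascites tumor cells grown in suspension in RPMI 1640 with 10% fetal calf serum, streptomycin and penicillin G (doubling time 12–14 h). Exponential-phase cells, viability >95% by trypan blue. Lignans came from 0.5 or 5 mM 96% EtOH stocks, in 24 twofold dilutions. 2000 viable cells/well, incubated 4 days at 37°, 5% CO2. Sedimented pellet diameters were compared visually with untreated wells, and ED50 derived as 50% growth inhibition.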

Row | Structure (SMILES) | EC50 (HeLa) [µg/mL] | EC50 [1] [µg/mL]
1 | COc1cc([C@@H]2c3cc4c(c(OC)c3[C@H](O)[C@H]3COC(=O)[C@H]23)OCO4)cc(OC)c1OC | 22 (≈ 49.5 µM) | 32 (≈ 72 µM)
2 | COc1cc([C@@H]2c3cc4c(cc3[C@H](O[C@@H]3O[C@H](CO)[C@@H](O)[C@H](O)[C@H]3O)[C@H]3COC(=O)[C@H]23)OCO4)cc(OC)c1OC | 21.8 (≈ 37.8 µM) | 30 (≈ 52 µM)
3 | COc1cc([C@@H]2c3cc4c(cc3[C@@H](O[C@@H]3O[C@@H]5CO[C@@H](C)O[C@H]5[C@H](O)[C@H]3O)[C@H]3COC(=O)[C@H]23)OCO4)cc(OC)c1O [ETOPOSIDE] | 7.9 (≈ 13.4 µM) | 1.1 (≈ 1.87 µM)
4 | COc1cc([C@@H]2c3cc4c(cc3[C@H](O)[C@H]3COC(=O)[C@H]23)OCO4)cc(OC)c1OC [PODOFILOX] | 20.5 (≈ 49.5 µM) | 42.8 (≈ 103 µM)
5 | COc1cc([C@@H]2c3cc4c(cc3[C@@H](O[C@@H]3O[C@@H]5CO[C@@H](c6cccs6)O[C@H]5[C@H](O)[C@H]3O)[C@H]3COC(=O)[C@H]23)OCO4)cc(OC)c1O [TENIPOSIDE] | 0.3 (≈ 0.457 µM) | 0.06 (≈ 0.0914 µM)
